Key:
Format in all cases: functional
[1] = Growth inhibition of human NCI-H522 cells at 10 uM after 48 hrs by SRB assay relative to control; details: NCI-H522, 48 h, read-out: GI
Procedure, shortened: (§1)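 NCI 60-cell-line panel, nine tumor subpanels; compounds tested at a single dose of 10 μM in the primary screen.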

Cancer cell lines [2] = experiment: Potency index, ratio of 5-fluorouracil GI50 to compound GI50 for human breast cancer cells
Procedure, shortened: (§2)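 GI50 for each cell line came from NCI panel testing over a 5-log dose range, with 5-fluorouracil tested alongside as the reference drug. The index relates the 5-fluorouracil GI50 to the compound GI50 within each tumour subpanel.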

[3] = Growth inhibition of human NCI-H460 cells at 10 uM after 48 hrs by SRB assay relative to control; details: NCI-H460, 48 h, read-out: GI; procedure, shortened: as §1
[4] = Growth inhibition of human renal cancer cells after 48 hrs by SRB assay; details: Cancer cell lines
Procedure, shortened: (§3)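 Follow-up NCI panel testing over a 5-log dose range for each cell line. GI50, TGI and LC50 were monitored, with 5-fluorouracil run as the positive control. Values are grouped by tumour subpanel.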

[5] = Growth inhibition of human OVCAR8 cells at 10 uM after 48 hrs by SRB assay relative to control; details: OVCAR-8, 48 h, read-out: GI; procedure, shortened: as §1
[6] = Growth inhibition of human SF295 cells at 10 uM after 48 hrs by SRB assay relative to control; details: SF-295, 48 h, read-out: GI; procedure, shortened: as §1
Cancer cell lines [7] = experiment: Potency index, ratio of 5-fluorouracil GI50 to compound GI50 for human prostate cancer cells; procedure, shortened: as §2
[8] = Growth inhibition of human SF268 cells at 10 uM after 48 hrs by SRB assay relative to control; details: SF-268, 48 h, read-out: GI; procedure, shortened: as §1
[9] = Growth inhibition of human MDA-MB-468 cells at 10 uM after 48 hrs by SRB assay relative to control; details: MDA-MB-468, 48 h, read-out: GI; procedure, shortened: as §1
[10] = Growth inhibition of human HOP62 cells at 10 uM after 48 hrs by SRB assay relative to control; details: HOP-62, 48 h, read-out: GI; procedure, shortened: as §1
[11] = Growth inhibition of human ovarian cancer cells after 48 hrs by SRB assay; details: Cancer cell lines; procedure, shortened: as §3
[12] = Growth inhibition of human NCI-H23 cells at 10 uM after 48 hrs by SRB assay relative to control; details: NCI-H23, 48 h, read-out: GI; procedure, shortened: as §1
[13] = Growth inhibition of human non-small cell lung cancer cells after 48 hrs by SRB assay; details: Cancer cell lines; procedure, shortened: as §3
[14] = Growth inhibition of human K562 cells at 10 uM after 48 hrs by SRB assay relative to control; details: K562, 48 h, read-out: GI; procedure, shortened: as §1
[15] = Growth inhibition of human SNB75 cells at 10 uM after 48 hrs by SRB assay relative to control; details: SNB-75, 48 h, read-out: GI
Procedure, shortened: (§4)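 Primary screen across the full NCI 60 human tumour cell line panel, which covers nine tumour subpanels. A single dose of 10 μM was applied to each line, and growth was recorded for each cell line.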

[16] = Growth inhibition of human CNS cancer cells after 48 hrs by SRB assay; details: Cancer cell lines
Procedure, shortened: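 Five-log dose range against NCI tumor cell lines, monitoring GI50, TGI and LC50 for each cell line; MG-MID values derived across the panel; 5-fluorouracil positive control.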

[17] = Growth inhibition of human melanoma cells after 48 hrs by SRB assay; details: Melanoma cell; procedure, shortened: as §3
[18] = Growth inhibition of human SK-MEL-2 cells at 10 uM after 48 hrs by SRB assay relative to control; details: SK-MEL-2, 48 h, read-out: GI; procedure, shortened: as §4
[19] = Growth inhibition of human HCT15 cells at 10 uM after 48 hrs by SRB assay relative to control; details: HCT-15, 48 h, read-out: GI; procedure, shortened: as §1
[20] = Growth inhibition of human SK-MEL-28 cells at 10 uM after 48 hrs by SRB assay relative to control; details: SK-MEL-28, 48 h, read-out: GI; procedure, shortened: as §4
[21] = Growth inhibition of human leukemia cells after 48 hrs by SRB assay; details: Leukemia cell; for CC50: read-out: LC50 (the source's name); procedure, shortened: as §3
Cancer cell lines [22] = experiment: Potency index, ratio of 5-fluorouracil GI50 to compound GI50 for human colon cancer cells; procedure, shortened: as §2
[23] = Growth inhibition of human BT549 cells at 10 uM after 48 hrs by SRB assay relative to control; details: BT-549, 48 h, read-out: GI; procedure, shortened: as §1
[24] = Growth inhibition of human MOLT4 cells at 10 uM after 48 hrs by SRB assay relative to control; details: MOLT-4, 48 h, read-out: GI; procedure, shortened: as §1
[25] = Growth inhibition of human SR cells at 10 uM after 48 hrs by SRB assay relative to control; details: read-out: GI; procedure, shortened: as §4
[26] = Growth inhibition of human UACC257 cells at 10 uM after 48 hrs by SRB assay relative to control; details: UACC-257, 48 h, read-out: GI; procedure, shortened: as §4
Leukemia cell = experiment: Potency index, ratio of 5-fluorouracil GI50 to compound GI50 for human leukemia cells; procedure, shortened: as §2
[27] = Growth inhibition of human HOP92 cells at 10 uM after 48 hrs by SRB assay relative to control; details: HOP-92, 48 h, read-out: GI; procedure, shortened: as §1
[28] = Growth inhibition of human OVCAR5 cells at 10 uM after 48 hrs by SRB assay relative to control; details: OVCAR-5, 48 h, read-out: GI; procedure, shortened: as §1
[29] = Growth inhibition of human U251 cells at 10 uM after 48 hrs by SRB assay relative to control; details: U-251, 48 h, read-out: GI; procedure, shortened: as §4
[30] = Growth inhibition of human HCT116 cells at 10 uM after 48 hrs by SRB assay relative to control; details: HCT-116, 48 h, read-out: GI; procedure, shortened: as §1
[31] = Growth inhibition of human MDA-MB-231 cells at 10 uM after 48 hrs by SRB assay relative to control; details: MDA-MB-231, 48 h, read-out: GI; procedure, shortened: as §1
[32] = Growth inhibition of human RPMI8226 cells at 10 uM after 48 hrs by SRB assay relative to control; details: RPMI-8226, 48 h, read-out: GI; procedure, shortened: as §1
[33] = Growth inhibition of human HL-60(TB) cells at 10 uM after 48 hrs by SRB assay relative to control; details: HL-60, 48 h, read-out: GI
Procedure, shortened: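 NCI disease-oriented human tumour cell line screen: primary single-dose assay at 10 μM across the full 60-cell-line panel spanning nine tumour subpanels.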

[34] = Growth inhibition of human A498 cells at 10 uM after 48 hrs by SRB assay relative to control; details: A498, 48 h, read-out: GI; procedure, shortened: as §1
[35] = Growth inhibition of human MDA-MB-435 cells at 10 uM after 48 hrs by SRB assay relative to control; details: MDA-MB-435, 48 h, read-out: GI; procedure, shortened: as §1

## COc1ccc(-n2c(SCc3cc(OC)c(OC)c(OC)c3)nc3ccc(C)cc3c2=O)c(OC)c1
[1]
  inhibition of growth at 10 µM: < 10%
Cancer cell lines [2]
  RatioGI50: 2 - 10
[3]
  inhibition of growth at 10 µM: 95.4%
[4]
  GI50: 15.4 µM
  LC50: > 100 µM
  TGI: 92.5 µM
[5]
  inhibition of growth at 10 µM: 54.5%
[6]
  inhibition of growth at 10 µM: 93.7%
Cancer cell lines [7]
  RatioGI50: 2 - 10
[8]
  inhibition of growth at 10 µM: 55.9%
[9]
  inhibition of growth at 10 µM: 83%
[10]
  inhibition of growth at 10 µM: 52.6%
[11]
  GI50: 5.1 µM
  LC50 (50% lethal concentration): > 100 µM
  TGI: 86.7 µM
[12]
  inhibition of growth at 10 µM: 82.2%
[13]
  GI50: 17.7 µM
  LC50 (concentration killing 50% of cells): > 100 µM
  TGI: 96.5 µM
[14]
  inhibition of growth at 10 µM: 85.6%
[15]
  inhibition of growth at 10 µM: 70.4%
[16]
  GI50: 9.6 µM
  LC50 (lethal concentration, 50% net cell kill): > 100 µM
  TGI: 84.6 µM
[17]
  GI50: 4.2 µM
  LC50: 89.9 µM
  TGI: 77.4 µM
[18]
  inhibition of growth at 10 µM: < 10%
[19]
  inhibition of growth at 10 µM: 76.4%
[20]
  inhibition of growth at 10 µM: 59.2%
[21]
  GI50: 2.5 µM
  TGI: 56.2 µM
  CC50: > 100 µM
Cancer cell lines [22]
  RatioGI50: 2 - 10
[23]
  inhibition of growth at 10 µM: 67.9%
[24]
  inhibition of growth at 10 µM: 88.7%
[25]
  inhibition of growth at 10 µM: 92.3%
[26]
  inhibition of growth at 10 µM: < 10%
Leukemia cell
  RatioGI50: 2 - 10
[27]
  inhibition of growth at 10 µM: 77.3%
[28]
  inhibition of growth at 10 µM: 56.8%
[29]
  inhibition of growth at 10 µM: 75.2%
[30]
  inhibition of growth at 10 µM: 81.9%
[31]
  inhibition of growth at 10 µM: 55.2%

## COc1ccc(-n2c(SCc3cc(OC)c(OC)c(OC)c3)nc3ccc(C)cc3c2=O)cc1
[1]
  inhibition of growth at 10 µM: 60.7%
Cancer cell lines [2]
  RatioGI50: 2 - 10
[3]
  inhibition of growth at 10 µM: 26.2%
[4]
  GI50: 39.7 µM
  LC50: > 100 µM
  TGI: 88.1 µM
[5]
  inhibition of growth at 10 µM: 15.8%
[6]
  inhibition of growth at 10 µM: 48.6%
Cancer cell lines [7]
  RatioGI50: 2 - 10
[8]
  inhibition of growth at 10 µM: 19.4%
[9]
  inhibition of growth at 10 µM: 53.2%
[32]
  inhibition of growth at 10 µM: < 10%
[10]
  inhibition of growth at 10 µM: 34.8%
[11]
  GI50: 46.9 µM
  LC50 (50% lethal concentration): > 100 µM
[12]
  inhibition of growth at 10 µM: 30.1%
[13]
  GI50: 34.5 µM
  LC50 (concentration killing 50% of cells): > 100 µM
  TGI: > 100 µM
[14]
  inhibition of growth at 10 µM: 83.1%
[33]
  inhibition of growth at 10 µM: 68.9%
[15]
  inhibition of growth at 10 µM: 55.6%
[16]
  GI50: 30.9 µM
  LC50 (lethal concentration, 50% net cell kill): > 100 µM
  TGI: > 100 µM
[17]
  GI50: 19.7 µM
  LC50: > 100 µM
  TGI: 89.4 µM
[18]
  inhibition of growth at 10 µM: 35.3%
[34]
  inhibition of growth at 10 µM: 62%
[19]
  inhibition of growth at 10 µM: 66.4%
[20]
  inhibition of growth at 10 µM: 26%
[21]
  GI50: 3.4 µM
  TGI: 90.2 µM
  CC50: > 100 µM
Cancer cell lines [22]
  RatioGI50: 2 - 10
[23]
  inhibition of growth at 10 µM: 28.6%
[24]
  inhibition of growth at 10 µM: 44%
[25]
  inhibition of growth at 10 µM: 77%
[26]
  inhibition of growth at 10 µM: 22.7%
Leukemia cell
  RatioGI50: 2 - 10
[27]
  inhibition of growth at 10 µM: < 10%
[28]
  inhibition of growth at 10 µM: 19.4%
[29]
  inhibition of growth at 10 µM: 30.9%
[30]
  inhibition of growth at 10 µM: 65.1%
[31]
  inhibition of growth at 10 µM: 40.3%

## COc1ccc(CSc2nc3cc(OC)c(OC)cc3c(=O)n2-c2ccc(OC)cc2OC)cc1
[1]
  inhibition of growth at 10 µM: 31.4%
[3]
  inhibition of growth at 10 µM: < 10%
[5]
  inhibition of growth at 10 µM: 10.8%
[6]
  inhibition of growth at 10 µM: 10.4%
[8]
  inhibition of growth at 10 µM: 13.7%
[9]
  inhibition of growth at 10 µM: 25.7%
[32]
  inhibition of growth at 10 µM: 36.3%
[10]
  inhibition of growth at 10 µM: < 10%
[12]
  inhibition of growth at 10 µM: 21.7%
[14]
  inhibition of growth at 10 µM: 12.9%
[33]
  inhibition of growth at 10 µM: < 10%
[15]
  inhibition of growth at 10 µM: < 10%
[35]
  inhibition of growth at 10 µM: 38%
[18]
  inhibition of growth at 10 µM: < 10%
[34]
  inhibition of growth at 10 µM: 41.4%
[19]
  inhibition of growth at 10 µM: 19.4%
[20]
  inhibition of growth at 10 µM: < 10%
[23]
  inhibition of growth at 10 µM: < 10%
[24]
  inhibition of growth at 10 µM: 20.6%
[25]
  inhibition of growth at 10 µM: 40.6%
[26]
  inhibition of growth at 10 µM: < 10%
[27]
  inhibition of growth at 10 µM: 24.5%
[28]
  inhibition of growth at 10 µM: < 10%
[29]
  inhibition of growth at 10 µM: < 10%
[30]
  inhibition of growth at 10 µM: 37.2%
[31]
  inhibition of growth at 10 µM: 24.6%
